Measurements as given in publication PMC7983888 (Clinical Pharmacology in Drug Development, 2020).
“And” between values parts separate entries of the source, which are not always exact repeats. Identical values can stand only once. “Also recorded” adds a separate entry of the source.

Tests used:
healthy volunteers = assay: Safety and tolerability; format: in vivo, human
[1] = tested on: human ether‐à‐go‐go‐related gene (hERG) potassium channels; settings: human embryonic kidney 293 cells; cited from earlier work
[2] = tested on: cardiac repolarization (QTc interval) in healthy volunteers; assay: Exposure-response; format: in vivo, human
[3] = Plasma glasdegib pharmacokinetics after single oral doses; format: in vivo, human; settings: for AUCextrap / CL/F: fasted, n=35, arithmetic mean ± SD; for Cmax / half-life: human, plasma, po
Method in brief: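 Healthy volunteers in a randomized, double-blind, 4-period crossover received single oral doses after an overnight fast (≥10 hours), with washout ≥6 days. Plasma was assayed by validated HPLC-MS/MS: calibration 3–3000 ng/mL with 1/concentration² weighting, LLOQ 3 ng/mL, samples stored at −70°C. Cmax, Tmax, AUClast, AUCinf, CL/F, apparent volume and terminal half-life were derived by noncompartmental analysis.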

[4] = tested on: patients with advanced hematologic malignancies; settings: cited from earlier work
[5] = tested on: cardiac repolarization (QTc interval) in healthy volunteers; assay: Thorough QT study: ANCOVA of QTcF versus time-matched placebo; format: in vivo, human; settings: for QTcF Difference (Glasdegib‐Placebo) (90%CI) / QTcF LS Mean: N = 35
[6] = patient population, cited from earlier work
[7] = glasdegib 150 mg single oral dose
[8] = glasdegib 300 mg single oral dose
[9] = glasdegib 150 mg single dose, 0.5 h postdose
[10] = glasdegib 150 mg single dose, 1 h postdose
[11] = glasdegib 150 mg single dose, 1.5 h postdose
[12] = glasdegib 150 mg single dose, 2 h postdose
[13] = glasdegib 150 mg single dose, 3 h postdose
[14] = glasdegib 150 mg single dose, 4 h postdose
[15] = glasdegib 150 mg single dose, 6 h postdose
[16] = glasdegib 150 mg single dose, 24 h postdose
[17] = glasdegib 300 mg single dose, 0.5 h postdose
[18] = glasdegib 300 mg single dose, 1 h postdose
[19] = glasdegib 300 mg single dose, 1.5 h postdose
[20] = glasdegib 300 mg single dose, 2 h postdose
[21] = glasdegib 300 mg single dose, 3 h postdose
[22] = glasdegib 300 mg single dose, 4 h postdose
[23] = glasdegib 300 mg single dose, 6 h postdose
[24] = glasdegib 300 mg single dose, 24 h postdose
[25] = moxifloxacin 400 mg single dose

CN1CC[C@@H](NC(=O)Nc2ccc(C#N)cc2)C[C@@H]1c1nc2ccccc2[nH]1 [Glasdegib]
treatment‐emergent AEs (TEAEs), number (healthy volunteers; glasdegib 150 mg single dose): 25 | treatment‐related AEs (TRAEs), number (healthy volunteers; glasdegib 150 mg single dose): 20 | treatment‐emergent AEs (TEAEs), number (healthy volunteers; glasdegib 300 mg single dose): 26 | treatment‐related AEs (TRAEs), number (healthy volunteers; glasdegib 300 mg single dose): 20 | tolerability (in words) (healthy volunteers; single oral doses of 150 and 300 mg, healthy adult subjects): well tolerated | hERG potassium channel inhibition (in words) [1]: inhibit the human ether‐à‐go‐go‐related gene (hERG) potassium channels in a concentration‐dependent manner | PK/PD hysteresis (lag between plasma concentration and effect on QTc) ([2]; 150 and 300 mg single doses): No PK/PD hysteresis | mean slope estimate describing the ∆QTcF‐concentration relationship ([2]; LME model): 0.005 ms/ng/mL | effect on heart rate (change in RR interval, ∆RR versus concentration) ([2]; LME model of ∆RR versus glasdegib concentration): not to have a meaningful effect on heart rate; also recorded: relationship of negligible magnitude | Slope Estimate From Final Model, ∆QTcF per ng/mL (95%CI) ([2]; QTcF, LME model): 0.005 (0.004‐0.006) Milliseconds per ng/mL | Slope Estimate From Final Model, ∆QTcS per ng/mL (95%CI) ([2]; QTcS (study population-specific correction), LME model): 0.004 (0.003‐0.005) Milliseconds per ng/mL | Model‐Derived ∆∆QTcS (90%CI) ([2]; Supratherapeutic Steady‐State Cmax (2445 ng/mL)): 11.89 (10.14‐13.64) Milliseconds | Model‐Derived ∆∆QTcF (90%CI) ([2]; Supratherapeutic Steady‐State Cmax (2445 ng/mL), 200 mg once daily): 13.72 (11.95‐15.49) Milliseconds | Model‐Derived ∆∆QTcS (90%CI) ([2]; Therapeutic Steady‐State Cmax (1137 ng/mL)): 6.55 (5.68‐7.43) Milliseconds | Model‐Derived ∆∆QTcF (90%CI) ([2]; Therapeutic Steady‐State Cmax (1137 ng/mL), 100 mg once daily): 7.34 (6.46‐8.22) Milliseconds | Model‐Derived ∆∆QTcF (90%CI) ([2]; Therapeutic Steady‐State Cmax (1137 ng/mL), 100 mg once daily, listed as glasdegib): 7.3 Milliseconds and 7.34 Milliseconds | upper bound of the 90%CI of mean predicted ΔΔQTcF ([2]; mean therapeutic glasdegib Cmax): < 10 milliseconds | upper bound of the 90%CI of mean predicted ΔΔQTcF ([2]; supratherapeutic glasdegib Cmax (twice the therapeutic dose)): < 20 milliseconds | AUCextrap [3, 7]: 0.6660 ± 0.30% | CL/F [3, 7]: 10.37 ± 3.58 L/h | AUCextrap [3, 8]: 0.4113 ± 0.19% | CL/F [3, 8]: 10.09 ± 3.05 L/h | Cmax ([3]; 150 mg): 1120 ± 388 ng/mL | half-life ([3]; 150 mg): 15.8 ± 2.06 h | Cmax ([3]; 300 mg): 2300 ± 651 ng/mL | half-life ([3]; 300 mg): 15.5 ± 1.77 h | dose proportionality of geometric mean AUCinf and Cmax ([3]; single oral doses of 150 and 300 mg): increased proportionally with dose | QTc experienced by some patients ([4]; multiple dosing at 400 mg and 600 mg once daily): > 500 milliseconds | maximum tolerated dose ([4]; single-agent, patients with advanced hematologic malignancies): 400 mg once daily | highest 90%CI upper bound for the largest and placebo‐ and baseline‐adjusted QTcF change ([5]; glasdegib 150 mg (therapeutic plasma exposure), 4 hours postdose): 10.22 milliseconds | upper bound of the 2‐sided 90%CIs for all time‐matched least‐squares mean differences in QTcF between glasdegib and placebo ([5]; glasdegib 150 mg and 300 mg single doses): < 20 milliseconds | QTcF Difference (Glasdegib‐Placebo) (90%CI) [5, 9]: −0.09 (−2.28 to 2.09) Milliseconds | QTcF LS Mean [5, 9]: 406.43 Milliseconds | QTcF Difference (Glasdegib‐Placebo) (90%CI) [5, 10]: 2.07 (−0.11 to 4.25) Milliseconds | QTcF LS Mean [5, 10]: 407.86 Milliseconds | QTcF Difference (Glasdegib‐Placebo) (90%CI) [5, 11]: 5.17 (2.99‐7.35) Milliseconds | QTcF LS Mean [5, 11]: 410.08 Milliseconds | QTcF Difference (Glasdegib‐Placebo) (90%CI) [5, 12]: 5.98 (3.80‐8.16) Milliseconds | QTcF LS Mean [5, 12]: 410.58 Milliseconds | QTcF Difference (Glasdegib‐Placebo) (90%CI) [5, 13]: 7.76 (5.58‐9.95) Milliseconds | QTcF LS Mean [5, 13]: 412.06 Milliseconds | QTcF Difference (Glasdegib‐Placebo) (90%CI) [5, 14]: 8.03 (5.85‐10.22) Milliseconds | QTcF LS Mean [5, 14]: 413.23 Milliseconds | QTcF Difference (Glasdegib‐Placebo) (90%CI) [5, 15]: 5.11 (2.93‐7.29) Milliseconds | QTcF LS Mean [5, 15]: 407.38 Milliseconds | QTcF Difference (Glasdegib‐Placebo) (90%CI) [5, 16]: 5.92 (3.74‐8.10) Milliseconds | QTcF LS Mean [5, 16]: 410.98 Milliseconds | highest 90%CI upper bound for the largest, placebo‐ and baseline‐adjusted QTcF change ([5]; glasdegib 300 mg (supratherapeutic plasma exposure), 3 hours postdose): 15.61 milliseconds | QTcF Difference (Glasdegib‐Placebo) (90%CI) [5, 17]: 0.65 (−1.53 to 2.83) Milliseconds | QTcF LS Mean [5, 17]: 407.18 Milliseconds | QTcF Difference (Glasdegib‐Placebo) (90%CI) [5, 18]: 5.14 (2.96‐7.32) Milliseconds | QTcF LS Mean [5, 18]: 410.92 Milliseconds | QTcF Difference (Glasdegib‐Placebo) (90%CI) [5, 19]: 9.84 (7.66‐12.02) Milliseconds | QTcF LS Mean [5, 19]: 414.75 Milliseconds | QTcF Difference (Glasdegib‐Placebo) (90%CI) [5, 20]: 11.06 (8.88‐13.24) Milliseconds | QTcF LS Mean [5, 20]: 415.66 Milliseconds | QTcF Difference (Glasdegib‐Placebo) (90%CI) [5, 21]: 13.43 (11.25‐15.61) Milliseconds | QTcF LS Mean [5, 21]: 417.72 Milliseconds | QTcF Difference (Glasdegib‐Placebo) (90%CI) [5, 22]: 13.41 (11.23‐15.59) Milliseconds | QTcF LS Mean [5, 22]: 418.60 Milliseconds | QTcF Difference (Glasdegib‐Placebo) (90%CI) [5, 23]: 10.82 (8.64‐13.00) Milliseconds | QTcF LS Mean [5, 23]: 413.08 Milliseconds | QTcF Difference (Glasdegib‐Placebo) (90%CI) [5, 24]: 8.91 (6.73‐11.09) Milliseconds | QTcF LS Mean [5, 24]: 413.96 Milliseconds | Therapeutic Steady‐State Cmax ([6]; 100 mg once daily): Therapeutic Steady‐State Cmax (1137 ng/mL) | Supratherapeutic Steady‐State Cmax ([6]; 200 mg once daily): Supratherapeutic Steady‐State Cmax (2445 ng/mL)

COc1c(N2C[C@@H]3CCCN[C@@H]3C2)c(F)cc2c(=O)c(C(=O)O)cn(C3CC3)c12 [Moxifloxacin]
treatment‐emergent AEs (TEAEs), number (healthy volunteers; [25]): 27 | treatment‐related AEs (TRAEs), number (healthy volunteers; [25]): 23
